Source: ChEMBL document CHEMBL1125104, “Long-acting dihydropyridine calcium antagonists. 5. Synthesis and structure-activity relationships for a series of 2-[[(N-substituted-heterocyclyl)ethoxy]methyl]-1,4-dihydropyridine calcium antagonists” (J Med Chem, 1990)

What was measured:
Cavia porcellus = species: Cavia porcellus; assay: Concentration required to depress contraction in the Langendorff-perfused guinea pig heart; format: functional
How it was run: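 Langendorff-perfused guinea pig heart, in vitro. The negative inotropic effect is given as IC25, the concentration that depresses contraction by 25%.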

Rattus norvegicus = species: Rattus norvegicus; assay: Concentration required to block Ca+2-induced contraction of K+ depolarized rat aorta; format: functional
How it was run: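 Isolated rat aorta depolarized with potassium; contraction triggered by added calcium. IC50 is the concentration that inhibits the calcium-induced contraction by 50%.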

[1] = […] of rat aorta to […] of guinea pig; format: functional
[2] = Half life of the compound
Canis familiaris = assay: Coronary vasodilator activity in anesthetized dogs at the dose of 150 ug/kg (iv); format: functional, Canis lupus familiaris

IC50 (Rattus norvegicus) [nM] | half-life [2] [min] | Compound | pIC25 (Cavia porcellus) | Selectivity index [1] | Decrease (Canis familiaris) [%]
31.6 |  | CCO/C(O)=C1\C(COCCN2C(=O)CNC2=O)=NC(C)=C(C(=O)OC)C1c1ccccc1Cl (stereo not given) | 6.8 | 5 | 
100 |  | CCO/C(O)=C1\C(COCCn2nncc2C(N)=O)=NC(C)=C(C(=O)OC)C1c1ccccc1Cl (stereo not given) | 6.3 | 5 | 
5.01 | 30 | CCO/C(O)=C1\C(COCCn2ccnn2)=NC(C)=C(C(=O)OC)C1c1cccc(Cl)c1Cl (stereo not given) | 7.3 | 10 | 79
50.1 |  | CCOC(=O)c1cn(CCOCC2=NC(C)=C(C(=O)OC)C(c3ccccc3Cl)/C2=C(\O)OCC)nn1 (stereo not given) | 7 | 2 | 
100 |  | CCOC(=O)c1cnnn1CCOCC1=NC(C)=C(C(=O)OC)C(c2ccccc2Cl)/C1=C(\O)OCC (stereo not given) | 6.9 | 1.3 | 
31.6 |  | CCO/C(O)=C1\C(COCCn2cc(N)nc2O)=NC(C)=C(C(=O)OC)C1c1ccccc1Cl (stereo not given) | <6 | >32 | 
20 |  | CCO/C(O)=C1\C(COCCN2CC(=O)N=C2N)=NC(C)=C(C(=O)OC)C1c1ccccc1Cl (stereo not given) | 6.1 | 40 | 
158 |  | CCO/C(O)=C1\C(COCCn2c(N)cnc2O)=NC(C)=C(C(=O)OC)C1c1ccccc1Cl (stereo not given) | 6 | 6 | 
15.8 |  | CCO/C(O)=C1\C(COCCn2ccnn2)=NC(C)=C(C(=O)OC)C1c1ccccc1Cl (stereo not given) | 7.3 | 3 | 
25.1 |  | CCO/C(O)=C1\C(COCCN2CC(=O)N(C)C2=O)=NC(C)=C(C(=O)OC)C1c1ccccc1Cl (stereo not given) | 6.4 | 16 | 
3.16 | 20 | CCO/C(O)=C1\C(COCCn2cc(C(N)=O)nn2)=NC(C)=C(C(=O)OC)C1c1cccc(Cl)c1Cl (stereo not given) | 6.6 | 80 | 54
15.8 |  | CCO/C(O)=C1\C(COCCn2nncc2C(N)=O)=NC(C)=C(C(=O)OC)C1c1cccc(Cl)c1Cl (stereo not given) | 6.5 | 20 | 
 | > 180 | CCO/C(O)=C1\C(COCCN2CC(=O)N=C2N)=NC(C)=C(C(=O)OC)C1c1cccc(Cl)c1Cl (stereo not given) |  |  | 60
20 |  | CCO/C(O)=C1\C(COCCN2CC(=O)NC2=O)=NC(C)=C(C(=O)OC)C1c1ccccc1Cl (stereo not given) | 6.3 | 25 | 
20 |  | CCO/C(O)=C1\C(COCCn2cc(C(N)=O)nn2)=NC(C)=C(C(=O)OC)C1c1ccccc1Cl (stereo not given) | <6 | >50 | 
5.01 |  | CCO/C(O)=C1\C(COCCn2c(C)nc(C)c2C)=NC(C)=C(C(=O)OC)C1c1ccccc1Cl (stereo not given) | 7.5 | 6 | 
2.51 |  | CCO/C(O)=C1\C(COCCn2ccnc2C)=NC(C)=C(C(=O)OC)C1c1ccccc1Cl (stereo not given) | 7.8 | 6 | 
3.16 | 30 | CCO/C(O)=C1\C(COCCN2CC(=O)NC2=O)=NC(C)=C(C(=O)OC)C1c1cccc(Cl)c1Cl (stereo not given) | 7.1 | 25 | 65
25.1 |  | CCO/C(O)=C1\C(COCCn2cc(N)n(C)c2=O)=NC(C)=C(C(=O)OC)C1c1ccccc1Cl (stereo not given) | 6.2 | 25 | 
20 |  | CCO/C(O)=C1\C(COCCn2cnc3ccccc32)=NC(C)=C(C(=O)OC)C1c1ccccc1Cl (stereo not given) | 7.2 | 3 | 
 | 10 | CCO/C(O)=C1\C(COCCN2CC(=O)N(C)C2=O)=NC(C)=C(C(=O)OC)C1c1cccc(Cl)c1Cl (stereo not given) | 7.2 |  | 50

Compound | IC50 (Rattus norvegicus) [nM] | half-life [2] [min] | pIC25 (Cavia porcellus) | Selectivity index [1] | Decrease (Canis familiaris) [%]
CCOC(=O)C1=C(COCCN)NC(C)=C(C(=O)OC)C1c1ccccc1Cl (stereo not given) [AMLODIPINE] | 7.94 |  | 7.2 | 8 | 
COC(=O)C1=C(C)NC(C)=C(C(=O)OC)C1c1ccccc1[N+](=O)[O-] [NIFEDIPINE] |  | 36 | 7.5 | 8 | 77
